Experiment [1] relates to Cricetinae gen. sp. Description: Antileishmanial activity against Leishmania donovani in hamsters at a concentration of 0.20 mg/kg. In kind it is functional. Particulars: dose 0.2 mg/kg. The essentials: (§1)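 L. donovani infection in hamsters, following an earlier-cited protocol. Meglumine antimoniate was the reference drug. A G index, the activity of each test agent relative to the reference, was calculated from the dose-response data.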

The test system of experiment [2] is Cricetinae gen. sp. Description: Antileishmanial activity against Leishmania donovani in hamsters at a concentration of 0.81 mg/kg. In kind it is functional. The essentials:
as §1

The test system of experiment [3] is Cricetinae gen. sp. The experiment is described as follows: Antileishmanial activity against Leishmania donovani in hamsters at a concentration of 0.05 mg/kg. Type of experiment: functional. The essentials:
as §1

A short description of experiment [4]: G index = SD90 for meglumine antimoniate / SD90 for the compound. Type of experiment: functional. The essentials:
as §1

Experiment [5] deals with Cricetinae gen. sp. Description: Antileishmanial activity against Leishmania donovani in hamsters at a concentration of 13 mg/kg. Type of experiment: functional. The essentials:
as §1

The test system of experiment [6] is Cricetinae gen. sp. Description: Antileishmanial activity against Leishmania donovani in hamsters at a concentration of 52 mg/kg. In kind it is functional. The essentials: as §1
The subject of experiment [7] is Cricetinae gen. sp. Description: Antileishmanial activity against Leishmania donovani in hamsters at a concentration of 13 mg/kg (toxic). In kind it is functional. The essentials:
as §1

Experiment [8] concerns Cricetinae gen. sp. The experiment is described as follows: Antileishmanial activity against Leishmania donovani in hamsters at a concentration of 208 mg/kg. Type of experiment: functional. The essentials:
as §1

In experiment [9] the test system is Cricetinae gen. sp. The experiment is described as follows: Antileishmanial activity against Leishmania donovani in hamsters at a concentration of 13 mg/kg; I = inactive. Type of experiment: functional, organism-based. Further details: dose 13 mg/kg. The essentials:
as §1

Experiment [10] relates to Cricetinae gen. sp. The experiment is described as follows: Antileishmanial activity against Leishmania donovani in hamsters at a concentration of 0.81 mg/kg; I = inactive. Type of experiment: functional, organism-based. More on the design: dose 0.81 mg/kg. The essentials: as §1

Calls of active or inactive are those of the source. No cut-off for these calls is given here.

Take `CCN(CC)CCCCCCNc1cc(OC)c(OC)c2c(C)ccnc12.Cl.Cl`: the Supression with Cricetinae gen. sp. [1] worked out at 100%; with Cricetinae gen. sp. [2], 100%; in the experiment with Cricetinae gen. sp. [3] it was 68%; in the experiment on Cricetinae gen. sp. [5], 99.9%. The molecule also yielded a G Index in [4] of 401.

With `COc1cc(NCCCCCCNC2CCC2)c2nccc(C)c2c1.Cl`, the results for the Supression in the experiment on Cricetinae gen. sp. [2], in the experiment on Cricetinae gen. sp. [6] and in the experiment with Cricetinae gen. sp. [5] were 99.2%, 100% and 100%, respectively. The molecule also gave a G Index in [4] of 188.

For the molecule `COc1cc(NCCCCCCNCCO)c2nccc(C)c2c1.Cl`, the G Index in [4] came to 300. In the experiment with Cricetinae gen. sp. [5], this molecule gave a Supression of 99.9%.

`CCN(C(C)C)C(C)CCCCCNc1cc(OC)cc2c(C)ccnc12.Cl.Cl` (stereo unspecified): the Supression in the experiment on Cricetinae gen. sp. [7] was found to be 95.4%; in the experiment on Cricetinae gen. sp. [1], 97.3%; with Cricetinae gen. sp. [2], 100%.

Take `COc1cc(NCCCCCC(C)NC(C)C)c2nccc(C)c2c1.Cl` (stereo unspecified): the values for the Supression in the experiment on Cricetinae gen. sp. [7], in the experiment with Cricetinae gen. sp. [1] and with Cricetinae gen. sp. [2] were 95.4%, 97.3% and 100%, respectively. This molecule also returned a G Index in [4] of 300.

`CCN(CC)CCCCCCNc1cc(OC)cc2c(C)cc(O)nc12`: the Supression in the experiment with Cricetinae gen. sp. [8] worked out at 62.8%. In addition, the Supression entry in the experiment on Cricetinae gen. sp. [9] and with Cricetinae gen. sp. [10] was “inactive” each time.

With `CCN(CC)CCCCCCCNc1cc(OC)cc2c(C)ccnc12.Cl.Cl`, the figures for the Supression with Cricetinae gen. sp. [1], in the experiment on Cricetinae gen. sp. [2] and in the experiment with Cricetinae gen. sp. [5] were 73.1%, 99.8% and 100%, respectively. The molecule also registered a G Index in experiment [4] of 96.8.

With `COc1cc(NCCCCCCN(C(C)C)C(C)C)c2nccc(C)c2c1.Cl.Cl`, the Supression with Cricetinae gen. sp. [1] is on record as 97.4%; in the experiment with Cricetinae gen. sp. [2], 100%; in the experiment with Cricetinae gen. sp. [3] it was 20.2%; in the experiment on Cricetinae gen. sp. [5], 97.5%. Further, the G Index in experiment [4] amounted to 310.

Turning to `CCN(CC)CCCCCCNc1cc(OC)cc2c(C)ccnc12` [SITAMAQUINE], the values for the Supression in the experiment with Cricetinae gen. sp. [1], in the experiment on Cricetinae gen. sp. [2] and in the experiment with Cricetinae gen. sp. [3] were 99.6%, 100% and 83.7%, respectively. Further, the G Index in experiment [4] is 474.

With `CCN(CC)CCCCCNc1cc(OC)cc2c(C)ccnc12`, the Supression is 91.5% in the experiment on Cricetinae gen. sp. [1], 100% in the experiment with Cricetinae gen. sp. [2], 100% in the experiment with Cricetinae gen. sp. [6] and 100% in the experiment with Cricetinae gen. sp. [5]. The G Index in experiment [4] amounted to 178.

Regarding `CCCN(CCC)CCCCCCNc1cc(OC)cc2c(C)ccnc12.Cl`, the Supression is given as 99.9% with Cricetinae gen. sp. [1], 99.9% in the experiment on Cricetinae gen. sp. [2] and 31% in the experiment on Cricetinae gen. sp. [3]. Also, in experiment [4], the G Index came out at 333.

In the case of `CCN(CCO)CCCCCCNc1cc(OC)cc2c(C)ccnc12.Cl`, the G Index in [4] is 3.4. The Supression with Cricetinae gen. sp. [6] came out at 95.4%; in the experiment on Cricetinae gen. sp. [5] it was 79.2%.

The values above are taken from ChEMBL document CHEMBL1121602, “Analogues of 8-[[6-(diethylamino) hexyl]amino]-6-methoxy-4-methylquinoline as candidate antileishmanial agents” (1980).
